Results: ChEMBL document CHEMBL4480427, “Further insights of selenium-containing analogues of WC-9 against Trypanosoma cruzi” (Bioorg Med Chem, 2019)
The source made the active and inactive calls. The calls are words filed in the database; no cut-off is given here.

Key:
[1] = system: Vero; test: Cytotoxicity against African green monkey Vero cells at 20 uM after 72 hrs by Alamar Blue assay; type: cell-based; conditions: chlorocebus sabaeus
Method in brief: (§1)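 Vero cells treated 72 h at 35 °C, 7% CO2, in quadruplicate wells, with untreated host-cell and DMSO toxicity controls. Alamar Blue was added at 10% of culture volume for 6 h at 35 °C, and absorbance read at 570 and 600 nm. Cytotoxicity was also scored by cell detachment under optical microscopy. Three biological replicates of 4 technical replicates each.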

[2] = Cytotoxicity against African green monkey Vero cells after 72 hrs by Alamar Blue assay; type: cell-based; conditions: chlorocebus sabaeus, read-out: ED50; method in brief: as §1
[3] = system: Trypanosoma cruzi; test: Antitrypanosomal activity against tdTomato red expressing Trypanosoma cruzi CL amastigotes infected in gamma-irradiated African green monkey Vero cells assessed as inhibition of parasite growth at 10 uM after 72 hrs by fluorescence assay relative to untreated control; type: functional; conditions: light or radiation study, read-out: GI
[4] = system: Trypanosoma cruzi; test: Antitrypanosomal activity against tdTomato red expressing Trypanosoma cruzi CL amastigotes infected in gamma-irradiated African green monkey Vero cells assessed as inhibition of parasite growth at 1 uM after 72 hrs by fluorescence assay relative to untreated control; type: functional; conditions: light or radiation study, read-out: GI
[5] = system: Trypanosoma cruzi; test: Antitrypanosomal activity against tdTomato red expressing Trypanosoma cruzi CL amastigotes infected in gamma-irradiated African green monkey Vero cells after 72 hrs by fluorescence assay; type: functional; conditions: light or radiation study, read-out: ED50 (the source's name)
Method in brief: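 Gamma-irradiated (2,000 Rads) Vero cells, 3.4 × 10^4/well in RPMI with 10% FBS, held overnight at 35 °C, 7% CO2. Infected 5 h with 3.4 × 10^5 tdTomato CL trypomastigotes/well, then washed. Compounds were serially diluted 1.56–25 µM in quadruplicate, with benznidazole reference at 0.39–6.25 µM. Fluorescence read 72 h post-infection. ED50 by non-linear regression, mean ± S.D. of 3 biological replicates.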

[6] = system: Vero; test: Cytotoxicity against African green monkey Vero cells at 15 to 20 uM after 72 hrs by Alamar Blue assay; type: cell-based; conditions: chlorocebus sabaeus; method in brief: as §1
[7] = system: Trypanosoma cruzi; test: Antitrypanosomal activity against tdTomato red expressing Trypanosoma cruzi CL amastigotes infected in gamma-irradiated African green monkey Vero cells assessed as inhibition of parasite growth at 6 uM after 72 hrs by fluorescence assay relative to untreated control; type: functional, organism-based

SMILES: N#C[Se]CCOc1ccccc1
- Activity [1]: Toxic

SMILES: N#C[Se]CCOc1ccccc1Oc1ccccc1
- CC50 at 72 h [2]: > 20 µM
- inhibition of growth at 10 µM [3]: 33%

SMILES: O=C(Cn1ccnc1[N+](=O)[O-])NCc1ccccc1 [BENZNIDAZOLE]
- CC50 at 72 h [2]: > 10 µM

SMILES: FC(F)(F)[Se]CCOc1cccc(Oc2ccccc2)c1
- CC50 at 72 h [2]: > 20 µM
- inhibition of growth at 1 µM [4]: 30.9%

SMILES: N#CCCOc1ccc(Oc2ccccc2)cc1
- CC50 at 72 h [2]: > 20 µM

SMILES: N#C[Se]CC1Cc2ccc(Oc3ccccc3)cc2O1 (racemic)
- EC50 [5]: 0.0939 µM
- CC50 at 72 h [2]: > 20 µM

SMILES: FC(F)(F)SCCOc1cccc(Oc2ccccc2)c1
- EC50 [5]: > 10 µM
- CC50 at 72 h [2]: > 20 µM

SMILES: N#C[Se]CCOc1ccc([N+](=O)[O-])cc1
- Activity [6]: Toxic

SMILES: FC(F)(F)[Se]CCOc1ccc(Oc2ccccc2)cc1
- EC50 [5]: > 1 µM
- CC50 at 72 h [2]: > 20 µM
- inhibition of growth at 1 µM [4]: 6.7%

SMILES: N#CCCCOc1ccc(Oc2ccccc2)cc1
- CC50 at 72 h [2]: > 20 µM

SMILES: COc1ccc(OCC[Se]C#N)cc1
- Activity [6]: Toxic
- growth inhibition (GI) [7]: inactive

SMILES: FC(F)(F)SCCOc1ccc(Oc2ccccc2)cc1
- CC50 at 72 h [2]: > 20 µM
- inhibition of growth at 10 µM [3]: 12%

SMILES: N#CSCCOc1ccccc1Oc1ccccc1
- CC50 at 72 h [2]: > 20 µM
- inhibition of growth at 10 µM [3]: 33%
